pEC50: −log10 of the molar value.
Assays:
[1] = test system: HEp-2; assay: Viability of human epidermoid carcinoma cells (H.Ep-2) at a conc 10 ug/mL; type: functional
Method in brief: (§1)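 Human epidermoid carcinoma H.Ep.-2 cells, clone-colony viability assay with retinoid at 1-40 μg/mL; incubated 37 °C for 12 days, stained, colonies counted. % of control = 100 × treated colonies/control colonies.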

[2] = test system: HEp-2; assay: Viability of human epidermoid carcinoma cells (H.Ep-2) at a conc 1 ug/mL; type: functional; method in brief: as §1
[3] = test system: HEp-2; assay: Viability of human epidermoid carcinoma cells (H.Ep-2) at a conc 40 ug/mL; type: functional; method in brief: as §1
[4] = test system: HEp-2; assay: Viability of human epidermoid carcinoma cells (H.Ep-2) at a conc 20 ug/mL; type: functional; method in brief: as §1
[5] = test system: L1210; assay: Inhibition of proliferation of L1210 cells in culture at a conc 10 ug/mL; type: functional, Mus musculus; set-up: scale not given: the % may be the effect or the level left
Method in brief: (§2)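 L1210 suspension of about 10⁵ cells treated with retinoid at 1-40 μg/mL, 37 °C for 48 h; cells counted at 0 and 48 h, three cultures averaged per concentration. % of control = 100 × (treated 48 h − 0 h count)/(control 48 h − 0 h count).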

[6] = test system: L1210; assay: Inhibition of proliferation of L1210 cells in culture at a conc 1 ug/mL; type: functional, Mus musculus; set-up: scale not given: the % may be the effect or the level left; method in brief: as §2
[7] = test system: L1210; assay: Inhibition of proliferation of L1210 cells in culture at a conc 20 ug/mL; type: functional, Mus musculus; set-up: scale not given: the % may be the effect or the level left; method in brief: as §2
[8] = test system: Cricetinae gen. sp.; assay: Cultures with marked degree of squamous metaplasia at a conc of 10e-10 M; type: functional, Cricetulus griseus
Method in brief: (§3)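 Tracheas from 29-31-day-old hamsters fed a vitamin A free diet; cultured in serum-free CMRL 1066 (insulin 1.0 μg/mL, hydrocortisone hemisuccinate 0.1 μg/mL, glutamine 2 mM, Garamycin 50 μg/mL), 50% O2/45% N2/5% CO2, rocked, 36 °C. Retinoid-free 3 days, then retinoid in DMSO (final 0.1%) for 7 days; medium and gas changed three times. Formalin-fixed day 10; squamous metaplasia graded: mild 2-10%, marked 10-40%, severe >40%.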

[9] = test system: Cricetinae gen. sp.; assay: Cultures with marked degree of squamous metaplasia at a conc of 10e-8 M; type: functional, Cricetulus griseus; method in brief: as §3
[10] = test system: Cricetinae gen. sp.; assay: Cultures with marked degree of squamous metaplasia at a conc of 10e-9 M; type: functional, Cricetulus griseus; method in brief: as §3
[11] = test system: Cricetinae gen. sp.; assay: Cultures with mild degree of squamous metaplasia at a conc of 10e-10 M; type: functional, Cricetulus griseus; method in brief: as §3
[12] = test system: Cricetinae gen. sp.; assay: Cultures with mild degree of squamous metaplasia at a conc of 10e-11 M; type: functional, Cricetulus griseus; method in brief: as §3
[13] = test system: Cricetinae gen. sp.; assay: Cultures with mild degree of squamous metaplasia at a conc of 10e-8 M; type: functional, Cricetulus griseus; method in brief: as §3
[14] = test system: Cricetinae gen. sp.; assay: Cultures with minimal degree of squamous metaplasia at a conc of 10e-10 M; type: functional, Cricetulus griseus; method in brief: as §3
[15] = test system: Cricetinae gen. sp.; assay: Cultures with minimal degree of squamous metaplasia at a conc of 10e-11 M; type: functional, Cricetulus griseus; method in brief: as §3
[16] = test system: Cricetinae gen. sp.; assay: Cultures with minimal degree of squamous metaplasia at a conc of 10e-8 M; type: functional, Cricetulus griseus; method in brief: as §3
[17] = test system: Cricetinae gen. sp.; assay: Cultures with minimal degree of squamous metaplasia at a conc of 10e-9 M; type: functional, Cricetulus griseus; method in brief: as §3
[18] = test system: Cricetinae gen. sp.; assay: Cultures with no evidence of squamous metaplasia at a conc of 10e-10 M; type: functional, Cricetulus griseus; method in brief: as §3
[19] = test system: Cricetinae gen. sp.; assay: Cultures with no evidence of squamous metaplasia at a conc of 10e-11 M; type: functional, Cricetulus griseus; method in brief: as §3
[20] = test system: Cricetinae gen. sp.; assay: Cultures with no evidence of squamous metaplasia at a conc of 10e-8 M; type: functional, Cricetulus griseus; method in brief: as §3
[21] = test system: Cricetinae gen. sp.; assay: Cultures with no evidence of squamous metaplasia at a conc of 10e-9 M; type: functional, Cricetulus griseus; method in brief: as §3
[22] = test system: Cricetinae gen. sp.; assay: Cultures with severe degree of squamous metaplasia at a conc of 10e-10 M; type: functional, Cricetulus griseus; method in brief: as §3
[23] = test system: Cricetinae gen. sp.; assay: Cultures with severe degree of squamous metaplasia at a conc of 10e-11 M; type: functional, Cricetulus griseus; method in brief: as §3
[24] = test system: Cricetinae gen. sp.; assay: Cultures with severe degree of squamous metaplasia at a conc of 10e-8 M; type: functional, Cricetulus griseus; method in brief: as §3
[25] = test system: Cricetinae gen. sp.; assay: Cultures with severe degree of squamous metaplasia at a conc of 10e-9 M; type: functional, Cricetulus griseus; method in brief: as §3
[26] = test system: Cricetinae gen. sp.; assay: Reversal of keratinization in vitamin A deficient hamster trachea culture at a conc of 10e-8 M; type: functional, Cricetulus griseus; settings: read-out: ED50 (the source's name)
Method in brief: (§4)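 Tracheas from 29-31-day-old hamsters kept on a vitamin A free diet, cultured in serum-free CMRL 1066 (insulin 1.0 μg/mL, hydrocortisone hemisuccinate 0.1 μg/mL, glutamine 2 mM, Garamycin 50 μg/mL), 50% O2/45% N2/5% CO2, rocked at 36 °C. Retinoid-free for 3 days, then retinoid in DMSO (0.1% final) for 7 days. Fixed in formalin; squamous metaplasia graded mild 2-10%, marked 10-40%, severe >40%.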

[27] = test system: Cricetinae gen. sp.; assay: Cultures with marked degree of squamous metaplasia at a conc of 10e-11 M; type: functional; method in brief: as §3
[28] = test system: Cricetinae gen. sp.; assay: Cultures with mild degree of squamous metaplasia at a conc of 10e-9 M; type: functional, Cricetulus griseus; method in brief: as §3
[29] = test system: Cricetinae gen. sp.; assay: Reversal of keratinization in vitamin A deficient hamster trachea culture; type: functional, Cricetulus griseus; settings: read-out: ED50 (the source's name); method in brief: as §4
[30] = test system: L1210; assay: Inhibition of proliferation of L1210 cells in culture at a conc 40 ug/mL; type: functional, Mus musculus; set-up: scale not given: the % may be the effect or the level left; method in brief: as §2

| Compound | Culture [8] [%] | Culture [9] [%] | Culture [10] [%] | Culture [11] [%] | Culture [13] [%] | Culture [14] [%] | Culture [16] [%] | Culture [17] [%] | Culture [18] [%] | Culture [20] [%] | Culture [21] [%] | Culture [22] [%] | Culture [24] [%] | Culture [25] [%] | pEC50 [26] | Culture [28] [%] | pEC50 [29] | other results |
| --- | --- | --- | --- | --- | --- | --- | --- | --- | --- | --- | --- | --- | --- | --- | --- | --- | --- | --- |
| CC1=C(/C=C/C(C)=C/C=C/C(C)=C/C(=O)NCC(=O)O)C(C)(C)CCC1 |  |  |  |  |  |  |  |  |  |  |  |  |  |  |  |  |  | Control [1]: 67%; Control [2]: 116%; Control [3]: 13%; Control [4]: 12%; Control [5]: 70%; Control [6]: 68%; Control [7]: 19% |
| CC1=C(/C=C/C(C)=C/C=C/C(C)=C\C(=O)NC(Cc2ccccc2)C(=O)O)C(C)(C)CCC1 (stereo not given) | 36 | 20 | 20 | 21 | 13 | 0 | 0 | 0 | 29 | 60 | 53 | 14 | 7 | 7 | 9.22 | 20 |  | Culture [12]: 14%; Culture [15]: 0%; Culture [19]: 29%; Culture [23]: 14%; Culture [27]: 43% |
| CCNC(=O)\C=C(C)/C=C/C=C(C)/C=C/C1=C(C)CCCC1(C)C |  |  |  |  |  |  |  |  |  |  |  |  |  |  |  |  | 9.52 | Control [1]: 13%; Control [2]: 59%; Control [3]: 15%; Control [4]: 10%; Control [5]: 77%; Control [6]: 84%; Control [7]: 54% |
| CCNC(=O)/C=C(C)/C=C/C=C(C)/C=C/C1=C(C)CCCC1(C)C |  |  |  |  |  |  |  |  |  |  |  |  |  |  |  |  | 9.00 |  |
| CC1=C(/C=C/C(C)=C/C=C/C(C)=C\C(=O)Nc2ccc(O)cc2)C(C)(C)CCC1 |  |  |  |  |  |  |  |  |  |  |  |  |  |  |  |  | < 9.00 |  |
| CC1=C(/C=C/C(C)=C/C=C/C(C)=C\C(=O)NCCO)C(C)(C)CCC1 |  |  |  |  |  |  |  |  |  |  |  |  |  |  |  |  | 9.52 | Control [1]: 38%; Control [2]: 61%; Control [3]: 27%; Control [4]: 21%; Control [5]: 57%; Control [6]: 76%; Control [7]: 56%; Control [30]: 0.5% |
| CC1=C(/C=C/C(C)=C/C=C/C(C)=C\C(=O)NC(C)C(=O)O)C(C)(C)CCC1 (stereo not given) | 36 | 0 | 40 | 21 | 0 | 0 | 0 | 0 | 36 | 100 | 47 | 7 | 0 | 0 | 9.15 | 13 |  | Culture [12]: 0%; Culture [15]: 0%; Culture [19]: 14%; Culture [23]: 15%; Culture [27]: 71% |
| CC1=C(/C=C/C(C)=C/C=C/C(C)=C/C(=O)NC(CCC(=O)O)C(=O)O)C(C)(C)CCC1 (stereo not given) | 43 | 50 | 25 | 29 | 12 | 14 | 0 | 0 | 14 | 38 | 25 | 0 | 0 | 0 | < 8.00 | 50 |  |  |
| CC1=C(/C=C/C(C)=C/C=C/C(C)=C\C(=O)NC(CC(C)C)C(=O)O)C(C)(C)CCC1 (stereo not given) | 57 | 14 | 14 | 14 | 14 | 0 | 0 | 0 | 29 | 72 | 57 | 0 | 0 | 0 | 9.30 | 29 |  | Culture [12]: 0%; Culture [15]: 0%; Culture [19]: 33%; Culture [23]: 17%; Culture [27]: 50% |
| CC1=C(/C=C/C(C)=C/C=C/C(C)=C/C(=O)NCCO)C(C)(C)CCC1 |  |  |  |  |  |  |  |  |  |  |  |  |  |  |  |  | 10.00 |  |
| CC1=C(/C=C/C(C)=C/C=C/C(C)=C/C(=O)NC(Cc2ccc(O)cc2)C(=O)O)C(C)(C)CCC1 (stereo not given) | 58 | 25 | 50 | 14 | 0 | 0 | 0 | 0 | 14 | 75 | 38 | 14 | 0 | 0 | 8.52 | 12 |  |  |
| CC1=C(/C=C/C(C)=C/C=C/C(C)=C/C(=O)Nc2ccc(O)cc2)C(C)(C)CCC1 [FENRETINIDE] |  |  |  |  |  |  |  |  |  |  |  |  |  |  |  |  | 9.52 |  |
| CC1=C(/C=C/C(C)=C/C=C/C(C)=C\C(=O)O)C(C)(C)CCC1 [ISOTRETINOIN] |  |  |  |  |  |  |  |  |  |  |  |  |  |  |  |  | 10.52 |  |
| CC1=C(/C=C/C(C)=C/C=C/C(C)=C/C(=O)O)C(C)(C)CCC1 [TRETINOIN] |  |  |  |  |  |  |  |  |  |  |  |  |  |  |  |  | 10.52 |  |

— ChEMBL document CHEMBL1123950, “N-(Retinoyl)amino acids. Synthesis and chemopreventive activity in vitro” (1988)
